From ChEMBL document CHEMBL5705888, “Substrate specificity and inhibitors of LRRK2, a protein kinase mutated in Parkinson's disease” (Biochem J, 2009)
Active and inactive are the calls of the source. The rule behind the calls is not given here.

Assays:
[1] = biological target: Serine/threonine-protein kinase Chk1 (Homo sapiens) (UniProt O14757); assay: Inhibition of CHK1 (unknown origin) at 1 uM incubated for 30 mins in presence of [gamma-33P]ATP by multidrop micro reagent based assay relative to control; values are per cent of control
Chain of Serine/threonine-protein kinase Chk1 (Homo sapiens) (O14757 whole entry): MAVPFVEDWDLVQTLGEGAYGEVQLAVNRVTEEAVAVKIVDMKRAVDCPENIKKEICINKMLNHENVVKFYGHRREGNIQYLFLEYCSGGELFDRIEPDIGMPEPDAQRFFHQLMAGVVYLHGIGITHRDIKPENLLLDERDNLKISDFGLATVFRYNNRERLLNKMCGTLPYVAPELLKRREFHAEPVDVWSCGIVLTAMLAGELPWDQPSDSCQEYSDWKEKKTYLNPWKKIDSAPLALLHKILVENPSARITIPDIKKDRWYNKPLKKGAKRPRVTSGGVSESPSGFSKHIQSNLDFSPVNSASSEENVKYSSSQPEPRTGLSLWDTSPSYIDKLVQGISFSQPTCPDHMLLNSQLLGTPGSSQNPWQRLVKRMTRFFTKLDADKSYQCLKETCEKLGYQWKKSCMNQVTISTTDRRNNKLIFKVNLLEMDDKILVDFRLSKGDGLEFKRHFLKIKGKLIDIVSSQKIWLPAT

[2] = biological target: Leucine-rich repeat serine/threonine-protein kinase 2 (Homo sapiens, UniProt Q5S007); assay: Inhibition of LRRK2 in human HEK293 cells assessed as inhibition of ERM phosphorylation at 10 uM incubated for 1 hr using LRRKtide as substrate in presence of sunitinib by immunoblot analysis; format: cell-based
How it was run: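 SDS lysates were run on 4–12% gels and immunoblotted for ERM phosphorylation with pan-phospho-ERM antibody (1 μg/ml, with 10 μg/ml LRRKtide in blocking milk/TBST).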

[3] = biological target: Serine/threonine-protein kinase 26 (Homo sapiens) (UniProt Q9P289); assay: Inhibition of MST4 (unknown origin) at 1 uM incubated for 30 mins in presence of [gamma-33P]ATP by multidrop micro reagent based assay relative to control
Chain of Serine/threonine-protein kinase 26 (Homo sapiens) (Q9P289 2-416 limits assumed): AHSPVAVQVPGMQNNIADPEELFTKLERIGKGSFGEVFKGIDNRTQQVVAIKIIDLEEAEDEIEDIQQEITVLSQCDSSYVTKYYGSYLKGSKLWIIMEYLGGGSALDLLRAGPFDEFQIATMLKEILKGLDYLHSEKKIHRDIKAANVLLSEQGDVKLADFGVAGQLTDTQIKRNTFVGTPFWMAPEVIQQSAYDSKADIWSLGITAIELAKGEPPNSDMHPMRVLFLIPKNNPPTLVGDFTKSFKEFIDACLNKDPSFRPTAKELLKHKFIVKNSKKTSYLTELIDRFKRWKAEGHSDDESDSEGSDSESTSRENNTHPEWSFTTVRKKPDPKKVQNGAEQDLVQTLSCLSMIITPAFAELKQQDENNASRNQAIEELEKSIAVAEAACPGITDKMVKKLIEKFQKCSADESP

[4] = biological target: Dual specificity tyrosine-phosphorylation-regulated kinase 1A (Homo sapiens) (UniProt Q13627); assay: Inhibition of DYRK1A (unknown origin) at 1 uM incubated for 30 mins in presence of [gamma-33P]ATP by multidrop micro reagent based assay relative to control; values are per cent of control
[5] = biological target: Homeodomain-interacting protein kinase 2 (Homo sapiens) (UniProt Q9H2X6); assay: Inhibition of HIPK2 (unknown origin) at 1 uM incubated for 30 mins in presence of [gamma-33P]ATP by multidrop micro reagent based assay relative to control; values are per cent of control
[6] = biological target: MAP kinase-activated protein kinase 2 (Homo sapiens) (UniProt P49137); assay: Inhibition of MAPKAPK2 (unknown origin) at 1 uM incubated for 30 mins in presence of [gamma-33P]ATP by multidrop micro reagent based assay relative to control; values are per cent of control
[7] = biological target: Leucine-rich repeat serine/threonine-protein kinase 2 (Mus musculus) (UniProt Q5S006); assay: Inhibition of LRRK2 in mouse Swiss-3T3 cells at 2 uM using Nictide as substrate by immunoblot analysis; format: cell-based
Chain of Leucine-rich repeat serine/threonine-protein kinase 2 (Mus musculus) (Q5S006 whole entry): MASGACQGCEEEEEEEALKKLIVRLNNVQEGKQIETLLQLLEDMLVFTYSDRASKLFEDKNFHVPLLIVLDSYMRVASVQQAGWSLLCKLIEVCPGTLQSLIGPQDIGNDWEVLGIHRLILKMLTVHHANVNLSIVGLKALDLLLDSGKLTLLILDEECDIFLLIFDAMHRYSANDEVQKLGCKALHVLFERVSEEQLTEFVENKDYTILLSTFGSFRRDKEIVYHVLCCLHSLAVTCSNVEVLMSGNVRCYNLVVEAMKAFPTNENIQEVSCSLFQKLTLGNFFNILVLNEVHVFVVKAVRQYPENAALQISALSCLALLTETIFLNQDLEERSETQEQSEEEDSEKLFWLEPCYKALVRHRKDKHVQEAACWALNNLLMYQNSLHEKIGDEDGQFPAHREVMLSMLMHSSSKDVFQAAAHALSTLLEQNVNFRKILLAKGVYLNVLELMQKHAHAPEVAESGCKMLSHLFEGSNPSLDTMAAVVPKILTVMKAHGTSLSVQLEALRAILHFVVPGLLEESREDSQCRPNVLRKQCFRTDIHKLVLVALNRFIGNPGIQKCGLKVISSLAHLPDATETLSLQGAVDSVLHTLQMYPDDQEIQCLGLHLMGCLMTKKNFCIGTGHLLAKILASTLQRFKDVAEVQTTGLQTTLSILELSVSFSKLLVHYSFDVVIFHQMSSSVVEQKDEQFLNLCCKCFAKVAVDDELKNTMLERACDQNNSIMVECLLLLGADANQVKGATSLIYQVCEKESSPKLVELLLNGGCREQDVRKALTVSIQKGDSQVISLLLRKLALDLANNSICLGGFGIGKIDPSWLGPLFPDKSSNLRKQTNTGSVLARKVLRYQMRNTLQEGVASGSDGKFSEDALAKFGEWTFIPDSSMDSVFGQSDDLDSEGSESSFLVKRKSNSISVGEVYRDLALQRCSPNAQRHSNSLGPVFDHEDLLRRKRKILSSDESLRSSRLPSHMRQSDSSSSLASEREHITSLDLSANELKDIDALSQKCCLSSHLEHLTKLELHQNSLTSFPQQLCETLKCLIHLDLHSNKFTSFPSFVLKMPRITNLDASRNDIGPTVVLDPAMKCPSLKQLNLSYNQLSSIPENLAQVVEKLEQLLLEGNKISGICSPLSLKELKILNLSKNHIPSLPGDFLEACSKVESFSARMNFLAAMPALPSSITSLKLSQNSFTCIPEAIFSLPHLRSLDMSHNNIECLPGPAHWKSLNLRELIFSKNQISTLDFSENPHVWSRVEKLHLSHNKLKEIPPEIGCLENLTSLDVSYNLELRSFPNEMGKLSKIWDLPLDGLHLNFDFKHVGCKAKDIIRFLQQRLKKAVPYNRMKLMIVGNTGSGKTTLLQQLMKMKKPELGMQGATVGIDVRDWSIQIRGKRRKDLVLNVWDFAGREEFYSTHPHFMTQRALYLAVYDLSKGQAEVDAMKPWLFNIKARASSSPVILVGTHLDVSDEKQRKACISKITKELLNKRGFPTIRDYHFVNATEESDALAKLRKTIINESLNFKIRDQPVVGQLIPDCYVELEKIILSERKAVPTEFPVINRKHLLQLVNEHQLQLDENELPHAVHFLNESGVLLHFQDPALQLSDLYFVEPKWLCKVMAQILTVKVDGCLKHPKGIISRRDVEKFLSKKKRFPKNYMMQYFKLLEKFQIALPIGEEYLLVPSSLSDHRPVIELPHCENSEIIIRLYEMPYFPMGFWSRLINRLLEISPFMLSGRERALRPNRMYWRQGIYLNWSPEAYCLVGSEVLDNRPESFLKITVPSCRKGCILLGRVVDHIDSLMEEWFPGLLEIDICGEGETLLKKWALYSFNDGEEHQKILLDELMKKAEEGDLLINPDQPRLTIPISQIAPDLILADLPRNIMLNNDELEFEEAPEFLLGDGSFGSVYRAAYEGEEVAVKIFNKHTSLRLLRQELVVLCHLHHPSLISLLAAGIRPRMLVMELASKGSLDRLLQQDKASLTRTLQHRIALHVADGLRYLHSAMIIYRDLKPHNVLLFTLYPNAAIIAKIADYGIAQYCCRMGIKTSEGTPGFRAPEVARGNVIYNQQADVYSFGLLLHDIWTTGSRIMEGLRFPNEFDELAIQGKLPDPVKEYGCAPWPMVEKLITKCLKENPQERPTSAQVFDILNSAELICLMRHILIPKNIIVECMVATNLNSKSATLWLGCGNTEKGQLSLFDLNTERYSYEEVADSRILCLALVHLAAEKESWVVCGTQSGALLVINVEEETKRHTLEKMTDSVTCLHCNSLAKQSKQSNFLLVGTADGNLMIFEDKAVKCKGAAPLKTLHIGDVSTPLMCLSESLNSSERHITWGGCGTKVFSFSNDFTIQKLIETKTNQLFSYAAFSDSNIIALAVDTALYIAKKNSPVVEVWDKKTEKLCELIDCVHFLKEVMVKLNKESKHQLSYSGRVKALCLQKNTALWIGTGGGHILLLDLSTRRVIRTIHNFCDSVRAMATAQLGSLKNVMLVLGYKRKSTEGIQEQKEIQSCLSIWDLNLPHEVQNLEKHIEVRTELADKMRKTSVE

[8] = biological target: Misshapen-like kinase 1 (Homo sapiens) (UniProt Q8N4C8); assay: Inhibition of MINK1 (unknown origin) at 0.1 uM incubated for 30 mins in presence of [gamma-33P]ATP by multidrop micro reagent based assay relative to control
[9] = biological target: Leucine-rich repeat serine/threonine-protein kinase 2 (Mus musculus) (UniProt Q5S006); assay: Inhibition of LRRK2 in mouse Swiss-3T3 cells at 0.3 uM using Nictide as substrate by immunoblot analysis; format: cell-based
[10] = biological target: Myosin light chain kinase, smooth muscle (Homo sapiens) (UniProt Q15746); assay: Inhibition of SmMLCK (unknown origin) at 0.1 uM incubated for 30 mins in presence of [gamma-33P]ATP by multidrop micro reagent based assay relative to control
How it was run: (§1)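 Single-concentration screen across a panel of 85 protein kinases. Activity is expressed as a percentage of control incubations run without inhibitor.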

[11] = biological target: Mitogen-activated protein kinase kinase kinase 11 (Homo sapiens) (UniProt Q16584); assay: Inhibition of MLK3 (unknown origin) at 10 uM incubated for 30 mins in presence of [gamma-33P]ATP by multidrop micro reagent based assay relative to control
[12] = biological target: SRSF protein kinase 1 (Homo sapiens) (UniProt Q96SB4); assay: Inhibition of SRPK1 (unknown origin) at 10 uM incubated for 30 mins in presence of [gamma-33P]ATP by multidrop micro reagent based assay relative to control; values are per cent of control
Chain of SRSF protein kinase 1 (Homo sapiens) (Q96SB4 whole entry): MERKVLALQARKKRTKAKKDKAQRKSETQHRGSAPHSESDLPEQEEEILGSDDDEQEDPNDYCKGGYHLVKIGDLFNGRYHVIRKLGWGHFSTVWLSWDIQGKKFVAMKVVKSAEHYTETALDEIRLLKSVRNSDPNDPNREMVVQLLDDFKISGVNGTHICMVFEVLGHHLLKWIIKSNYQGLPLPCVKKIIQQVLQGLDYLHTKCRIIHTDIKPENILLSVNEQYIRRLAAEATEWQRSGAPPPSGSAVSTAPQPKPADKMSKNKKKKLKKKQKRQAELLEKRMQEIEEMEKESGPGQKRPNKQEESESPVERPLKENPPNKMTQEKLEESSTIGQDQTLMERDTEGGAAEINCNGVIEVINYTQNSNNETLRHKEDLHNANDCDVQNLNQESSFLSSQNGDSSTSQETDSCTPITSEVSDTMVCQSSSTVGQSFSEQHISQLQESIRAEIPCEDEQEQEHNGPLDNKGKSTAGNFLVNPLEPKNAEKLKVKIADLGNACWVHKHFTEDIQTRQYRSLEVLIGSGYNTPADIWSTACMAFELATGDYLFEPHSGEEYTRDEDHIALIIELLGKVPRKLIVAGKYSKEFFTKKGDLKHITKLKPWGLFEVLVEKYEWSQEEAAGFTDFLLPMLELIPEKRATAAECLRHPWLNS

[13] = biological target: Calcium/calmodulin-dependent protein kinase kinase 2 (Homo sapiens) (UniProt Q96RR4); assay: Residual activity of CaMKKbeta (unknown origin) at 10 uM incubated for 30 mins in presence of [gamma-33P]ATP by multidrop micro reagent based assay relative to control
[14] = biological target: RAC-beta serine/threonine-protein kinase (Homo sapiens) (UniProt P31751); assay: Inhibition of PKBbeta (unknown origin) at 10 uM incubated for 30 mins in presence of [gamma-33P]ATP by multidrop micro reagent based assay relative to control; values are per cent of control
[15] = biological target: Insulin receptor (Homo sapiens) (UniProt P06213); assay: Inhibition of His-tagged IR (unknown origin) at 10 uM incubated for 30 mins in presence of [gamma-33P]ATP by multidrop micro reagent based assay relative to control
[16] = biological target: Casein kinase 2 (Homo sapiens) (UniProt P67870+P68400+P19784+Q8NEV1); assay: Inhibition of CK2 (unknown origin) at 10 uM incubated for 30 mins in presence of [gamma-33P]ATP by multidrop micro reagent based assay relative to control; values are per cent of control
[17] = biological target: Tyrosine-protein kinase CSK (Homo sapiens) (UniProt P41240); assay: Residual activity of CSK (unknown origin) at 10 uM incubated for 30 mins in presence of [gamma-33P]ATP by multidrop micro reagent based assay relative to control
Chain of Tyrosine-protein kinase CSK (Homo sapiens) (P41240 2-450 limits assumed): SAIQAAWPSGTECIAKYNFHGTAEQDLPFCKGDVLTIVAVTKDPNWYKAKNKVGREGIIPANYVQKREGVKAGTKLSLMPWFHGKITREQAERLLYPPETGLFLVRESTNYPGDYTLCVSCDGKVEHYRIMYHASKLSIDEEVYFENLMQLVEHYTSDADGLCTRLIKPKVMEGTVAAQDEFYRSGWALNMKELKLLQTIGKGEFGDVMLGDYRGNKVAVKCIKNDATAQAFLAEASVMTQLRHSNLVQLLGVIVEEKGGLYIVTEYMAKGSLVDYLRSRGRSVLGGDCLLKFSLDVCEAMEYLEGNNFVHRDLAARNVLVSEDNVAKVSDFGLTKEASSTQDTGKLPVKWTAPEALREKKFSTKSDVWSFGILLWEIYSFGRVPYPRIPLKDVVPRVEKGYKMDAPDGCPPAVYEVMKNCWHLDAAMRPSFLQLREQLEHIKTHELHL

[18] = biological target: MAP kinase-interacting serine/threonine-protein kinase 1 (Homo sapiens) (UniProt Q9BUB5); assay: Inhibition of MNK1 (unknown origin) at 10 uM incubated for 30 mins in presence of [gamma-33P]ATP by multidrop micro reagent based assay relative to control
Chain of MAP kinase-interacting serine/threonine-protein kinase 1 (Homo sapiens) (Q9BUB5 whole entry, looked up): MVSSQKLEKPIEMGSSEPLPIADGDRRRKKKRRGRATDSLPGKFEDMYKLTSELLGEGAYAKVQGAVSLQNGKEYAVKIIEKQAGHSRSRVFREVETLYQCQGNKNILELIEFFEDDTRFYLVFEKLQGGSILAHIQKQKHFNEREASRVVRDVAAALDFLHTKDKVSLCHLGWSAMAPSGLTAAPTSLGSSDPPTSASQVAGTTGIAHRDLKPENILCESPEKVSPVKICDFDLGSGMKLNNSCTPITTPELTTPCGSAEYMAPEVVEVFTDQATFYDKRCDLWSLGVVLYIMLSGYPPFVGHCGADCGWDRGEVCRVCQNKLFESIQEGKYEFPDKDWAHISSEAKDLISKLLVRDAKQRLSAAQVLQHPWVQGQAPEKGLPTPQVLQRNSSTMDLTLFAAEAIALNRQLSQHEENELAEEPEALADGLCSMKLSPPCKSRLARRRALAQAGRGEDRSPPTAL
How it was run: as §1

Homo sapiens = organism: Homo sapiens; assay: Inhibition of CDK2/cyclin A (unknown origin) at 10 uM incubated for 30 mins in presence of [gamma-33P]ATP by multidrop micro reagent based assay relative to control
[19] = biological target: T1, Mitogen-activated protein kinase 15 (Homo sapiens) (UniProt Q8TD08); assay: Inhibition of ERK8 (unknown origin) at 10 uM incubated for 30 mins in presence of [gamma-33P]ATP by multidrop micro reagent based assay relative to control
T1 sequence (whole entry): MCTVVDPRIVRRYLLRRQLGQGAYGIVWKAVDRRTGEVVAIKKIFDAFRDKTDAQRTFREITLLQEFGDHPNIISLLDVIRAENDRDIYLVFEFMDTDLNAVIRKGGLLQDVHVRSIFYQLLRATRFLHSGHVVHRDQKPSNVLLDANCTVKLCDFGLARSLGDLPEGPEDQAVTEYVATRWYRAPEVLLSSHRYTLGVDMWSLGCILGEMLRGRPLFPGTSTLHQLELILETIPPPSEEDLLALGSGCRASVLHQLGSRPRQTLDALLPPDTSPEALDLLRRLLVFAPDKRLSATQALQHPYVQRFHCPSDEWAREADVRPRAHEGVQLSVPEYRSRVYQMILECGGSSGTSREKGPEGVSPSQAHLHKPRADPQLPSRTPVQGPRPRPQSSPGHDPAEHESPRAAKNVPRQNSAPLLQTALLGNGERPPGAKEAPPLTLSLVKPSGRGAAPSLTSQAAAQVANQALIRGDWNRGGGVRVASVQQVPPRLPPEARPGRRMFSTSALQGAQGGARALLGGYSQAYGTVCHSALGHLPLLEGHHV

Q: CC1=C(C(=O)Nc2cc3cn[nH]c3cc2F)C(c2ccc(C(F)(F)F)cc2)CC(=O)N1 (stereo not given) was tested. Which residual activity [1] did it give?
A: 111%

Q: What about the inhibition [2] of the same compound?
A: inactive

Q: What about the residual activity [3] of the same compound?
A: 70%

Q: What about the residual activity [4] of the same compound?
A: 98%

Q: And the residual activity [5]?
A: 104%

Q: And the residual activity [6]?
A: 91%

Q: Which inhibition [7] does the source give for Cc1cncc2cccc(S(=O)(=O)N3CCCNC[C@@H]3C)c12 here?
A: Active

Q: For CCN(CC)CCNC(=O)c1c(C)[nH]c(/C=C2\C(=O)Nc3ccc(F)cc32)c1C, which inhibition [8] is on record?
A: 46%

Q: And the inhibition [9]?
A: Active

Q: And the inhibition [10]?
A: 49%

Q: How did the inhibition [11] turn out when C[C@@H](N)[C@H]1CC[C@H](C(=O)Nc2ccncc2)CC1 was run?
A: 110%

Q: And the residual activity [12]?
A: 65%

Q: And the residual activity [13]?
A: 102%

Q: What about the residual activity [14] of the same compound?
A: 105%

Q: And the inhibition [15]?
A: 113%

Q: And the residual activity [16]?
A: 85%

Q: And the residual activity [17]?
A: 104%

Q: And the inhibition [18]?
A: 20%

Q: How did the inhibition (Homo sapiens) turn out when O=S(=O)(c1cccc2cnccc12)N1CCCNCC1 [FASUDIL] was run?
A: 82%

Q: What about the inhibition [19] of the same compound?
A: 68%
